Data reported in ChEMBL document CHEMBL5385869, “Novel 4-aminoquinolines: Synthesis, inhibition of the Mycobacterium tuberculosis enoyl-acyl carrier protein reductase, antitubercular activity, SAR, and preclinical evaluation” (Eur J Med Chem, 2023).
Converted amounts (≈) assume the structure as drawn. The source made the active and inactive calls. The rule behind the calls is not given here.

Experiments:
[1] = tested on: Mycobacterium tuberculosis; experiment: Antibacterial activity against pan-sensitive Mycobacterium tuberculosis H37Rv ATCC 27294 measured after 7 days by resazurin dye based assay; type: functional; details: H37Rv ATCC 27294, 168 h, time 7 day
In short: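 Resazurin reduction microplate assay (REMA) in Middlebrook 7H9 broth with 10% ADC and 5% DMSO. Compounds come from 2 mg/mL DMSO stocks and are 2-fold serially diluted, top concentration 0.08–40 μg/mL depending on solubility. MIC is the lowest concentration preventing the blue-to-pink colour change. Three independent experiments; the reported value is the modal or the highest value.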

[2] = biological target: T1, Enoyl-[acyl-carrier-protein] reductase [NADH] (Mycobacterium tuberculosis, UniProt P9WGR1); experiment: Inhibition of Mycobacterium tuberculosis InhA-catalysed chemical reaction in presence of NADH measured for 1 min by UV/Visible spectrophotometry
T1 sequence (P9WGR1 whole entry): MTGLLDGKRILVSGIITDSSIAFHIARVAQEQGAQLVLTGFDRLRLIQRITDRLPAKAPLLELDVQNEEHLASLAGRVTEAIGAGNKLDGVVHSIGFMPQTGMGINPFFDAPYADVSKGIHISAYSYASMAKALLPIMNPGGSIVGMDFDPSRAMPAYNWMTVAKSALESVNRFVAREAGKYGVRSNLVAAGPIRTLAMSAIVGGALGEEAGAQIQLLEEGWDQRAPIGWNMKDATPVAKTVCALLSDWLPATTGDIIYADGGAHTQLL
In short: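 Recombinant MtInhA reaction at 25 °C in 100 mM Pipes pH 7.0, started by adding 2.2 μM enzyme and followed for 1 min. Substrate is DD-CoA, made from 2-trans-dodecenoic acid and CoA.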

[3] = tested on: Mycobacterium tuberculosis; experiment: Antibacterial activity against Mycobacterium tuberculosis H37Rv ATCC 27294 infected in CF-1 mouse assessed as reversal of bacterial growth in spleen at 300 uM/kg, po administered daily for 14 days starting from 7 days post infection; type: functional, organism-based; details: time 14.0 day
In short: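 Mice treated by gavage from 7 days post-infection for 14 days, daily, at 300 or 450 μM/kg. Lungs and spleen homogenized in saline and plated for CFU. Comparisons are against vehicle and early-control groups.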

[4] = Cytotoxicity against African green monkey Vero cells assessed as reduction in cell viability incubated for 72 hrs by MTT assay; type: toxicity, cell-based; details: chlorocebus sabaeus
In short: (§1)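 Cells grown in DMEM with 10% FBS. HepG2 seeded at 4 × 10³ and Vero at 2 × 10³ cells/well, 24 h before dosing. Compounds at 1, 5 and 20 μM in 1% DMSO for 72 h at 37 °C, 5% CO2. MTT readout: 5 mg/mL reagent for 4 h, absorbance at 595 nm. Neutral red readout: 25 μg/mL dye for 3 h, then acid-ethanol desorb. Viability is expressed relative to 1% DMSO controls.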

[5] = biological target: T2, Enoyl-[acyl-carrier-protein] reductase [NADH] (Mycobacterium tuberculosis) (UniProt P9WGR1); experiment: Binding affinity to Mycobacterium tuberculosis InhA assessed as change in enthalpy at 250 uM in presence of NADH by fluorescence spectroscopy
T2 sequence (whole entry): T1 sequence (P9WGR1 whole entry)

[6] = biological target: T2, Enoyl-[acyl-carrier-protein] reductase [NADH] (Mycobacterium tuberculosis); experiment: Binding affinity to Mycobacterium tuberculosis InhA assessed as change in entropy at 250 uM in presence of NADH by fluorescence spectroscopy
[7] = Selectivity index, ratio of CC50 for African green monkey Vero cells by neutral red uptake assay to MIC for pan-sensitive Mycobacterium tuberculosis H37Rv ATCC 27294; type: toxicity, cell-based; details: read-out: Selectivity Index
[8] = biological target: T1, Enoyl-[acyl-carrier-protein] reductase [NADH]; experiment: Binding affinity to Mycobacterium tuberculosis InhA assessed as dissociation constant at 250 uM at 25 degreeC in presence of NADH by fluorescence spectroscopy
In short: (§2)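 Titration of pre-formed MtInhA:NADH complex (2 mL of 3 μM enzyme with 20 μM NADH), adding microliter aliquots of 250 μM ligand stock with dilution kept ≤1%. Intrinsic fluorescence read at 295 nm excitation, 310–500 nm emission. Temperatures 15, 20, 25 and 30 °C. KD is fitted to a hyperbolic isotherm. ΔH°, ΔS° and ΔG° come from van't Hoff analysis of KD across temperatures.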

[9] = biological target: T1, Enoyl-[acyl-carrier-protein] reductase [NADH]; experiment: Noncompetitive inhibition of Mycobacterium tuberculosis InhA using DD-CoA as substrate assessed as inhibition constant for enzyme-substrate-inhibitor ternary complex in presence of varying concentrations of NADH by double reciprocal plot analysis
[10] = Selectivity index, ratio of CC50 for human HepG2 cells by neutral red uptake assay to MIC for pan-sensitive Mycobacterium tuberculosis H37Rv ATCC 27294; type: toxicity; details: read-out: Selectivity Index
[11] = Selectivity index, ratio of CC50 for human HepG2 cells by MTT assay to MIC for pan-sensitive Mycobacterium tuberculosis H37Rv ATCC 27294; type: toxicity; details: read-out: Selectivity Index
[12] = biological target: T1, Enoyl-[acyl-carrier-protein] reductase [NADH]; experiment: Competitive inhibition of Mycobacterium tuberculosis InhA using varying concentrations of DD-CoA as substrate assessed as inhibition constant for enzyme-inhibitor binary complex in presence of NADH by Lineweaver-Burk plot analysis
In short: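 Steady-state kinetics with recombinant MtInhA in 100 mM Pipes pH 7.0 at 25 °C. NADH fixed at 60 μM, DD-CoA varied 15–135 μM, inhibitor at fixed-varied levels of 0.2–4 μM. Kis is fitted to the competitive inhibition equation.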

[13] = Cytotoxicity against human HepG2 cells assessed as reduction in cell viability incubated for 72 hrs by MTT assay; type: toxicity, cell-based; in short: as §1
[14] = biological target: T1, Enoyl-[acyl-carrier-protein] reductase [NADH]; experiment: Noncompetitive inhibition of Mycobacterium tuberculosis InhA using DD-CoA as substrate assessed as inhibition constant for enzyme-inhibitor binary complex in presence of varying concentrations of NADH by double reciprocal plot analysis
[15] = Cytotoxicity against African green monkey Vero cells assessed as reduction in cell viability incubated for 72 hrs by neutral red uptake assay; type: toxicity, cell-based; details: chlorocebus sabaeus; in short: as §1
[16] = Cytotoxicity against human HepG2 cells assessed as reduction in cell viability incubated for 72 hrs by neutral red uptake assay; type: toxicity, cell-based; in short: as §1
[17] = biological target: T2, Enoyl-[acyl-carrier-protein] reductase [NADH] (Mycobacterium tuberculosis); experiment: Time dependent inhibition of Mycobacterium tuberculosis InhA
[18] = Selectivity index, ratio of CC50 for African green monkey Vero cells by MTT assay to MIC for pan-sensitive Mycobacterium tuberculosis H37Rv ATCC 27294; type: toxicity, cell-based; details: read-out: Selectivity Index
[19] = biological target: T2, Enoyl-[acyl-carrier-protein] reductase [NADH] (Mycobacterium tuberculosis); experiment: Binding affinity to Mycobacterium tuberculosis InhA assessed as gibbs free energy change at 250 uM in presence of NADH by fluorescence spectroscopy; in short: as §2

Compound: CO[C@H]1/C=C/O[C@@]2(C)Oc3c(C)c(O)c4c(O)c(c(/C=N/N5CCN(C)CC5)c(O)c4c3C2=O)NC(=O)/C(C)=C\C=C\[C@H](C)[C@H](O)[C@@H](C)[C@@H](O)[C@@H](C)[C@H](OC(C)=O)[C@@H]1C [RIFAMPIN]
- MIC [1]: 0.05 µM (≈ 0.0411 µg/mL)

Compound: COc1ccc2nc(C)cc(Nc3ccc(N4CCCCC4)cc3)c2c1
- MIC [1]: 3.6 µM (≈ 1.25 µg/mL)
- IC50 [2]: 4.7 µM

Compound: CCOC(=O)c1ccc2nc(C)cc(Nc3ccc(N4CCC(C)CC4)cc3)c2c1
- MIC [1]: 6.2 µM (≈ 2.5 µg/mL)
- IC50 [2]: 10.9 µM

Compound: CCc1cc(Nc2ccc(N3CCCCC3)cc2)c2cc(Br)ccc2n1
- MIC [1]: 0.75 µM (≈ 0.308 µg/mL)
- IC50 [2]: 1.54 µM

Compound: Cc1cc(Nc2ccc(N3CCCCC3)cc2)c2cc(N(C)C)ccc2n1
- MIC [1]: 6.9 µM (≈ 2.49 µg/mL)
- IC50 [2]: 20 µM

Compound: CCOC(=O)c1ccc2nc(C)cc(Nc3ccc(N4CCCC4)cc3)c2c1
- MIC [1]: 13.3 µM (≈ 4.99 µg/mL)
- IC50 [2]: 21.7 µM

Compound: CCOC(=O)c1ccc2nc(C)cc(Nc3ccc(C(=O)N4CCCC4)cc3)c2c1
- MIC [1]: > 49.6 µM
- IC50 [2]: 44.5 µM

Compound: CCOC(=O)c1ccc2nc(C)cc(Nc3ccc(-n4cnc5ccccc54)cc3)c2c1
- MIC [1]: > 47.3 µM
- IC50 [2]: 42.1 µM

Compound: CCCc1ccc(Nc2cc(C)nc3ccc(C(=O)OCC)cc23)cc1
- MIC [1]: 14.3 µM (≈ 4.98 µg/mL)
- IC50 [2]: 19.6 µM

Compound: CCOC(=O)c1ccc2nc(C)cc(Nc3ccc(N4CCSCC4)cc3)c2c1
- MIC [1]: > 12.3 µM
- IC50 [2]: > 50 µM

Compound: CCOC(=O)c1ccc2nc(C)cc(Nc3ccc(N4CCOCC4)cc3)c2c1
- MIC [1]: 51.1 µM (≈ 20 µg/mL)
- IC50 [2]: 19.5 µM

Compound: CCCCc1ccc(Nc2cc(C)nc3ccc(C(=O)OCC)cc23)cc1
- MIC [1]: 6.9 µM (≈ 2.5 µg/mL)
- IC50 [2]: 11.2 µM

Compound: Cc1ccc2nc(C)cc(Nc3ccc(N4CCCCC4)cc3)c2c1
- MIC [1]: 7.5 µM (≈ 2.49 µg/mL)
- IC50 [2]: 17.2 µM

Compound: CCc1cc(Nc2ccc(N3CCCCC3)cc2)c2cc(Cl)ccc2n1
- MIC [1]: 1.7 µM (≈ 0.622 µg/mL)
- IC50 [2]: 2.9 µM

Compound: CCOc1ccc2nc(C)cc(Nc3ccc(N4CCCCC4)cc3)c2c1
- MIC [1]: 6.9 µM (≈ 2.49 µg/mL)
- IC50 [2]: 9.5 µM

Compound: Cc1cc(Nc2ccc(-n3cccn3)cc2)c2cc(Br)ccc2n1
- MIC [1]: 3.3 µM (≈ 1.25 µg/mL)
- IC50 [2]: 4.85 µM

Compound: Cc1cc(Nc2ccc(N3CCCCC3)cc2)c2cc(C#N)ccc2n1
- MIC [1]: 14.6 µM (≈ 5 µg/mL)
- IC50 [2]: 19.6 µM

Compound: Cc1cc(Nc2ccc(N3CCCCC3)cc2)c2cc([N+](=O)[O-])ccc2n1
- MIC [1]: 6.9 µM (≈ 2.5 µg/mL)
- IC50 [2]: 18.6 µM

Compound: Cc1cc(Nc2ccc(N3CCCCC3)cc2)c2cc(C(C)C)ccc2n1
- MIC [1]: 6.9 µM (≈ 2.48 µg/mL)
- IC50 [2]: 8.2 µM

Compound: CCOC(=O)c1ccc2nc(C)cc(Nc3ccc(-n4cccn4)cc3)c2c1
- MIC [1]: > 6.7 µM
- IC50 [2]: 8 µM

Compound: Cc1cc(Nc2ccc(N3CCC(c4ccccc4)CC3)cc2)c2cc(Br)ccc2n1
- MIC [1]: 1.33 µM (≈ 0.628 µg/mL)
- IC50 [2]: > 50 µM

Compound: CCOC(=O)c1ccc2nc(C)cc(Nc3ccc(CC)cc3)c2c1
- MIC [1]: 29.9 µM (≈ 10 µg/mL)
- IC50 [2]: 41.3 µM

Compound: CC[C@@H](CO)NCCN[C@@H](CC)CO
- Activity [3]: inactive

Compound: Cc1cc(Nc2ccc(N3CCCCC3)cc2)c2cc(F)ccc2n1
- MIC [1]: 14.9 µM (≈ 5 µg/mL)
- IC50 [2]: 38.3 µM

Compound: CCOC(=O)c1ccc2nc(C)cc(Nc3ccc(N4CCN(Cc5ccccc5)CC4)cc3)c2c1
- MIC [1]: 10.4 µM (≈ 5 µg/mL)
- IC50 [2]: 26.2 µM

Compound: CCOC(=O)c1ccc2nc(C)cc(Nc3ccc(CN4CCCCC4)cc3)c2c1
- MIC [1]: 49.6 µM (≈ 20 µg/mL)
- IC50 [2]: > 50 µM

Compound: Cc1cc(Nc2ccc(N3CCCC3CO)cc2)c2cc(Br)ccc2n1 (stereo not given)
- MIC [1]: 12.1 µM (≈ 4.99 µg/mL)
- IC50 [2]: > 50 µM

Compound: Cc1cc(Nc2ccc(N3CCC(C)CC3)cc2)c2cc(Br)ccc2n1
- CC50 at 72 h [4]: 9.7 µM
- deltaH [5]: -5.6 kcal/mol
- deltaS [6]: 8.3 cal/mol/K
- MIC [1]: 0.7 µM (≈ 0.287 µg/mL)
- selectivity ratio [7]: 8.9
- Kd [8]: 1.25 µM
- Ki [9]: 0.69 µM
- selectivity ratio [10]: 17.4
- selectivity ratio [11]: 7.6
- Ki [12]: 0.79 µM
- CC50 at 72 h [13]: 5.3 µM
- Ki [14]: 0.72 µM
- CC50 at 72 h [15]: 6.2 µM
- CC50 at 72 h [16]: 12.2 µM
- TDI [17]: inactive
- selectivity ratio [18]: 13.8
- deltaG [19]: -8 kcal/mol
- IC50 [2]: 1.4 µM
